In ChEMBL document CHEMBL5678806, “NMS-P937, an orally available, specific small-molecule polo-like kinase 1 inhibitor with antitumor activity in solid and hematologic malignancies” (Mol Cancer Ther, 2012):
Activity calls are given as the source filed them. No cut-off for these calls is given here.

Columns and labels:
[1] = target: Serine/threonine-protein kinase Chk1 (Homo sapiens) (UniProt O14757); assay: Inhibition of N-terminal GST-tagged full length human CHK1 expressed in Sf21 cells assessed as residual activity at 0.1 uM relative to control
Serine/threonine-protein kinase Chk1 (Homo sapiens), sequence (O14757 whole entry): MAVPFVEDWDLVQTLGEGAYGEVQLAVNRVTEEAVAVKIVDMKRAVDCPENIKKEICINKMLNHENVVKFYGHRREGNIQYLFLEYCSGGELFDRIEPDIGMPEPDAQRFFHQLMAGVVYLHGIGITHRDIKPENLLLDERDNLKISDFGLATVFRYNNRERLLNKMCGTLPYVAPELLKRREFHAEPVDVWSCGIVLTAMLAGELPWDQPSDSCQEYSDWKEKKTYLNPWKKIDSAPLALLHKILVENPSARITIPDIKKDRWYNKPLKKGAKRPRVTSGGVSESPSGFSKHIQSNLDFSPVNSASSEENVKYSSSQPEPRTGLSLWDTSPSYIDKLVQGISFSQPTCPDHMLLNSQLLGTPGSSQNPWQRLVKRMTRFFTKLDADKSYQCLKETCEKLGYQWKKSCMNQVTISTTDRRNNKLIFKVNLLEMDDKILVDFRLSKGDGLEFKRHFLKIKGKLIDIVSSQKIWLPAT

[2] = target: Dual specificity protein kinase CLK2 (Homo sapiens) (UniProt P49760); assay: Inhibition of N-terminal GST-tagged recombinant human CLK2 (138 to end residues) expressed in baculovirus infected Sf21 cells assessed as residual activity at 0.1 uM relative to control
[3] = target: Insulin receptor-related protein (Homo sapiens) (UniProt P14616); assay: Inhibition of N-terminal 6His-tagged recombinant human IRR (944 to 1266 residues) expressed in baculovirus infected Sf21 cells assessed as residual activity at 0.1 uM relative to control
[4] = target: cGMP-dependent protein kinase 1 (Homo sapiens) (UniProt Q13976); assay: Inhibition of N-terminal 6His-tagged recombinant, full-length human PKG1alpha expressed in baculovirus infected Sf21 cells assessed as residual activity at 0.1 uM relative to control
cGMP-dependent protein kinase 1 (Homo sapiens), sequence (Q13976 whole entry): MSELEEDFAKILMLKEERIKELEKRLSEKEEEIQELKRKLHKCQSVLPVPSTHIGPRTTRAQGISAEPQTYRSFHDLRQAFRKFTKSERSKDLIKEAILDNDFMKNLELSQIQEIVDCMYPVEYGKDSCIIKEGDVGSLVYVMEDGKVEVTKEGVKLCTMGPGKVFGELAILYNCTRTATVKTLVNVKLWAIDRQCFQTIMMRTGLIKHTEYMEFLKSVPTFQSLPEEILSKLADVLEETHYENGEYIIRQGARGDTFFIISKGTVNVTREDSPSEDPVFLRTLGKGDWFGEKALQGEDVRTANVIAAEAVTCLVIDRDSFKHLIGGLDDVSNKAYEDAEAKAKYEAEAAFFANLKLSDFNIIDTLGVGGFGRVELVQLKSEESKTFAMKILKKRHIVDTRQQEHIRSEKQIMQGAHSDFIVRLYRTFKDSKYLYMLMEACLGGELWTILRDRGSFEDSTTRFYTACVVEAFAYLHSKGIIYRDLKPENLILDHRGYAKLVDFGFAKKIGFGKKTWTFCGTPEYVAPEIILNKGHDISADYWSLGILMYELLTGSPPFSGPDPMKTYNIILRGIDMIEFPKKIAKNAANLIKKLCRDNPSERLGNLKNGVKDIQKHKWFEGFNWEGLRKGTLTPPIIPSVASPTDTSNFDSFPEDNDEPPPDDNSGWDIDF

[5] = target: Tyrosine-protein kinase receptor TYRO3 (Homo sapiens) (UniProt Q06418); assay: Inhibition of N-terminal His6-tagged recombinant human Rse (451 to end residues) expressed in baculovirus infected Sf21 cells assessed as residual activity at 0.1 uM relative to control
Tyrosine-protein kinase receptor TYRO3 (Homo sapiens), sequence (Q06418 whole entry): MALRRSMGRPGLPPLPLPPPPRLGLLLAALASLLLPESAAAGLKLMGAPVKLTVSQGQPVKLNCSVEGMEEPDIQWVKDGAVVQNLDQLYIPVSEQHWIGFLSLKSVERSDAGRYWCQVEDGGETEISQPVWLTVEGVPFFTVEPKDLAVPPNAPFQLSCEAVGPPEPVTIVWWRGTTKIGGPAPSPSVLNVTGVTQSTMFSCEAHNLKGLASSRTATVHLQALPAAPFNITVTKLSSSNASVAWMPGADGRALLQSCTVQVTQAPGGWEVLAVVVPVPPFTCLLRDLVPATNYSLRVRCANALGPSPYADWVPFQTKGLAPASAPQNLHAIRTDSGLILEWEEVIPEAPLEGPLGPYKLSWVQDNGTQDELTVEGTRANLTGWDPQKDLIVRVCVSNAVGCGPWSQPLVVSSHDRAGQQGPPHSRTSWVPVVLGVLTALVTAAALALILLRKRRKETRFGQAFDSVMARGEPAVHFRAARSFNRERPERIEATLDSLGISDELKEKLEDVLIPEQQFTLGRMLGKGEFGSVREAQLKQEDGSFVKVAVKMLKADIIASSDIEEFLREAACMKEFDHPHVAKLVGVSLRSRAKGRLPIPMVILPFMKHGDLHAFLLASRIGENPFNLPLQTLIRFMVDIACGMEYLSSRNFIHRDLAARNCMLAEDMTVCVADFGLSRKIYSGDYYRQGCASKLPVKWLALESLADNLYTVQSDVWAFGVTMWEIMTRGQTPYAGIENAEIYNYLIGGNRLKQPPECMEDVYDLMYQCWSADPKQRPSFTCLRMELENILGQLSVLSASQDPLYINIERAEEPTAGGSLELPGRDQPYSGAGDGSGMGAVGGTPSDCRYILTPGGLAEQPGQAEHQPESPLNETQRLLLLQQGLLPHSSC

[6] = target: Aurora kinase A (Homo sapiens) (UniProt O14965); assay: Inhibition of N-terminal 6His-tagged recombinant full-length human Aurora-A expressed in Sf21 cells assessed as residual activity at 1 uM relative to control
Aurora kinase A (Homo sapiens), sequence (O14965 whole entry): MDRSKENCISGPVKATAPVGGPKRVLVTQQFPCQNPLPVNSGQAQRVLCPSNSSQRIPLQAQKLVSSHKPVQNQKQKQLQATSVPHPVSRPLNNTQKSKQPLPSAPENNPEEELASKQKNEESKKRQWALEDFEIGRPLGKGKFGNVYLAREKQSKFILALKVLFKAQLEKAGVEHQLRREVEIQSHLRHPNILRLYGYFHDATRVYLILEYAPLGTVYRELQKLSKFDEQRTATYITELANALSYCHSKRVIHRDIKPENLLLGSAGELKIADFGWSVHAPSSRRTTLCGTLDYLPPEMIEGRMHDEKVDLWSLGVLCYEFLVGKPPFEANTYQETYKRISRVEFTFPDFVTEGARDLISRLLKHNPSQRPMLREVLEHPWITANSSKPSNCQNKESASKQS

[7] = target: Tyrosine-protein kinase Fes/Fps (Homo sapiens) (UniProt P07332); assay: Inhibition of N-terminal His6-tagged recombinant full length human Fes expressed in baculovirus infected Sf21 cells assessed as residual activity at 1 uM relative to control
Tyrosine-protein kinase Fes/Fps (Homo sapiens), sequence (P07332 whole entry): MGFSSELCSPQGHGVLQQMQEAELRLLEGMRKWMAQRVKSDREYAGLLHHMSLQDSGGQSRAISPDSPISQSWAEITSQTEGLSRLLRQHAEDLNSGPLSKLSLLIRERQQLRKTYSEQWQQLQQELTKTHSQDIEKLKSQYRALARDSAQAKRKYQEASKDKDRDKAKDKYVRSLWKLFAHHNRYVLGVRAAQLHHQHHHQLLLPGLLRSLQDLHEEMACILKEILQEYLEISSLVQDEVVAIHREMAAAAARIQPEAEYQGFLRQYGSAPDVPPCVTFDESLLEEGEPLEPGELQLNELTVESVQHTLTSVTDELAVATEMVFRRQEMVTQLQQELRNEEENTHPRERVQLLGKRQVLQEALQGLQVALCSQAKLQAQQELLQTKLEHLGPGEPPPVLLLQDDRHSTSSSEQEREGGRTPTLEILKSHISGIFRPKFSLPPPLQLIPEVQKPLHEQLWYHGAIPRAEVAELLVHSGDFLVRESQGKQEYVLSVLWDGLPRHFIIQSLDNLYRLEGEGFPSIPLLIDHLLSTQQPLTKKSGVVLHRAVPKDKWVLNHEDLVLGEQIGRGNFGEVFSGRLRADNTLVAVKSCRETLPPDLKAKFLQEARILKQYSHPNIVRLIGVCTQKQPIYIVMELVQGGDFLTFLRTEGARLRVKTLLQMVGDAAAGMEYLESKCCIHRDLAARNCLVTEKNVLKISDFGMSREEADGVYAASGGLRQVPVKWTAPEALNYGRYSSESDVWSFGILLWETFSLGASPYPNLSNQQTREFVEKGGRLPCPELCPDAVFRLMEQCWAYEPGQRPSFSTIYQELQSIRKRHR

[8] = target: Dual specificity mitogen-activated protein kinase kinase 7 (Homo sapiens) (UniProt O14733); assay: Inhibition of N-terminal GST-tagged recombinant human MKK7beta (2 to end residues) expressed in E. coli assessed as residual activity at 1 uM relative to control
Dual specificity mitogen-activated protein kinase kinase 7 (Homo sapiens), sequence (O14733 whole entry): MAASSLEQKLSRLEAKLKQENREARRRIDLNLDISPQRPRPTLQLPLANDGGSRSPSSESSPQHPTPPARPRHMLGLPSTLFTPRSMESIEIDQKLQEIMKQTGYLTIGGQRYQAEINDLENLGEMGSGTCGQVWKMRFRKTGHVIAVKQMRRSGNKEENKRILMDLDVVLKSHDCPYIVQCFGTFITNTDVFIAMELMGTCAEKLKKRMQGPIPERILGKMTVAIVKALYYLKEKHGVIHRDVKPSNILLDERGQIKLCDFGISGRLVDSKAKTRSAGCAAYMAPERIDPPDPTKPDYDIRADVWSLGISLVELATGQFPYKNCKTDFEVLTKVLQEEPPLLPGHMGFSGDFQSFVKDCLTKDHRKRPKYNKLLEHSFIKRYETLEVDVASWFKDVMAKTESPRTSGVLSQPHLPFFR

[9] = target: Angiopoietin-1 receptor (Homo sapiens) (UniProt Q02763); assay: Inhibition of N-terminal His6-tagged recombinant human Tie2 (771 to end residues) expressed in baculovirus infected Sf21 cells assessed as residual activity at 1 uM relative to control
Angiopoietin-1 receptor (Homo sapiens), sequence (Q02763 whole entry): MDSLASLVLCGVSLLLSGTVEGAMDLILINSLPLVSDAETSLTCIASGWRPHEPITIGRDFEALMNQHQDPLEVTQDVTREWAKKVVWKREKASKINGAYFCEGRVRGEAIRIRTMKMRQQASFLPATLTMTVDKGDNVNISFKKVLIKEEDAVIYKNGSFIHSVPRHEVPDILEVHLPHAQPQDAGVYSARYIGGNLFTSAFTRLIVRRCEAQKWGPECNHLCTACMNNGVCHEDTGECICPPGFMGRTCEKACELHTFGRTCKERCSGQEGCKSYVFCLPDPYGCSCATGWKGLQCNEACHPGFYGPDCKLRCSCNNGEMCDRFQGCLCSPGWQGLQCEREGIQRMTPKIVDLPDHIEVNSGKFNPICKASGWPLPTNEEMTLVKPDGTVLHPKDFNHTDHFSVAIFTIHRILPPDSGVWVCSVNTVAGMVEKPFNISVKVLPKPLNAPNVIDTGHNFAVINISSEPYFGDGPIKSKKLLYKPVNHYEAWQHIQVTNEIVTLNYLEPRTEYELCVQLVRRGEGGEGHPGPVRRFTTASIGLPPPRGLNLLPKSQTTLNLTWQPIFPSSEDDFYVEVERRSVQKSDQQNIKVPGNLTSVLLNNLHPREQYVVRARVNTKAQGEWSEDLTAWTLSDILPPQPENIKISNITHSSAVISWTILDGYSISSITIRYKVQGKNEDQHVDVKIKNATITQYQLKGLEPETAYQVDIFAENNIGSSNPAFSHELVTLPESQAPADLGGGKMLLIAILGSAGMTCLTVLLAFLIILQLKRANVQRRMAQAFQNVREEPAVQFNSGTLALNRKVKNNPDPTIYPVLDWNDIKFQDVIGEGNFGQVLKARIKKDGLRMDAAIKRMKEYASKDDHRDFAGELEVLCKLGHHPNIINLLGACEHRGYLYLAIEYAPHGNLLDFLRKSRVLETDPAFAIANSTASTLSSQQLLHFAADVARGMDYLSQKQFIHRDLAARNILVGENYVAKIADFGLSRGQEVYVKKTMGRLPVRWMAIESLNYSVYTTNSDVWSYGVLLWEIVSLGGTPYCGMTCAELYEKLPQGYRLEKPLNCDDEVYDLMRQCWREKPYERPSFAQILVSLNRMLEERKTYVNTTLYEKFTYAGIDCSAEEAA

MDA-MB-435S = assay: Antiproliferative activity against human MDA-MB-435S cells assessed as inhibition of cell growth incubated for 72 hrs by cell-titer glo assay; type: functional, cell-based
Summary of the method: (§1)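 Cells seeded at 10,000–30,000/cm² (adherent) or 100,000/mL (nonadherent) in medium with 10% fetal calf serum; after 24 h, treated in duplicate with serial dilutions for 72 h. Viable cell number read by CellTiter-Glo luminescence; IC50 from sigmoidal fit; at least two independent experiments.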

HCC1954 = assay: Antiproliferative activity against human HCC1954 cells assessed as inhibition of cell growth incubated for 72 hrs by cell-titer glo assay; type: functional, cell-based; conditions: HCC1954, 72 h; summary of the method: as §1
LS174T = assay: Antiproliferative activity against human LS174T cells assessed as inhibition of cell growth incubated for 72 hrs by cell-titer glo assay; type: functional, cell-based; summary of the method: as §1
HOP-92 = assay: Antiproliferative activity against human HOP-92 cells assessed as inhibition of cell growth incubated for 72 hrs by cell-titer glo assay; type: functional, cell-based; conditions: HOP-92, 72 h; summary of the method: as §1
NCI-H520 = assay: Antiproliferative activity against human NCI-H520 cells assessed as inhibition of cell growth incubated for 72 hrs by cell-titer glo assay; type: functional, cell-based; conditions: NCI-H520, 72 h
Summary of the method: (§2)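 Cells from ATCC or ECACC, kept in supplier-recommended medium with 1% penicillin-streptomycin at 37°C, 5% CO₂. Seeded at 10,000–30,000/cm² (adherent) or 100,000/mL (nonadherent) in medium with 10% fetal calf serum. Dosed after 24 h in duplicate with serial dilutions. Viable cells read by CellTiter-Glo 72 h later. IC50 from sigmoidal fit. At least two independent experiments.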

NCI-H23 = assay: Antiproliferative activity against human NCI-H23 cells assessed as inhibition of cell growth incubated for 72 hrs by cell-titer glo assay; type: functional, cell-based; conditions: NCI-H23, 72 h; summary of the method: as §2
NCI-H1770 = assay: Antiproliferative activity against human NCI-H1770 cells assessed as inhibition of cell growth incubated for 72 hrs by cell-titer glo assay; type: functional, cell-based; conditions: NCI-H1770, 72 h; summary of the method: as §2
OVCAR-3 = assay: Antiproliferative activity against human OVCAR-3 cells assessed as inhibition of cell growth incubated for 72 hrs by cell-titer glo assay; type: functional, cell-based; conditions: OVCAR-3, 72 h; summary of the method: as §2
[10] = Antiproliferative activity against human A2780cis cells assessed as inhibition of cell growth incubated for 72 hrs by cell-titer glo assay; type: functional, cell-based
Summary of the method: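 Cells seeded 10,000–30,000/cm² (adherent) or 100,000/mL (suspension) in medium with 10% fetal calf serum; after 24 h treated in duplicate with serial dilutions for 72 h. Viable cells read by CellTiter-Glo luminescence; IC50 from sigmoidal fit; at least two independent experiments.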

NCI/ADR-RES = assay: Antiproliferative activity against human NCI/ADR-RES cells assessed as inhibition of cell growth incubated for 72 hrs by cell-titer glo assay; type: functional, cell-based; summary of the method: as §2
SK-MEL-28 = assay: Antiproliferative activity against human SK-MEL-28 cells assessed as inhibition of cell growth incubated for 72 hrs by cell-titer glo assay; type: functional, cell-based; conditions: SK-MEL-28, 72 h
K562 = assay: Antiproliferative activity against human K562 cells assessed as inhibition of cell growth incubated for 72 hrs by cell-titer glo assay; type: functional, cell-based; conditions: K562, 72 h; summary of the method: as §1
[11] = Antiproliferative activity against human TF-1a cells assessed as inhibition of cell growth incubated for 72 hrs by cell-titer glo assay; type: functional, cell-based
SR = assay: Antiproliferative activity against human SR cells assessed as inhibition of cell growth incubated for 72 hrs by cell-titer glo assay; type: functional, cell-based
SU-DHL-8 = assay: Antiproliferative activity against human SU-DHL-8 cells assessed as inhibition of cell growth incubated for 72 hrs by cell-titer glo assay; type: functional, cell-based; conditions: SU-DHL-8, 72 h
[12] = AUC in Sprague-Dawley rat at 10 mg/kg, iv by LC-MS analysis; type: ADME, organism-based; conditions: in vivo
[13] = AUC in male cynomolgus monkey at 5 mg/kg, iv by LC-MS analysis; type: ADME, organism-based, Macaca fascicularis; conditions: in vivo
[14] = Half-life in male cynomolgus monkey at 5 mg/kg, po by LC-MS analysis; type: ADME, organism-based, Macaca fascicularis; conditions: in vivo
[15] = Cmax in Sprague-Dawley rat at 10 mg/kg, po by LC-MS analysis; type: ADME, organism-based; conditions: in vivo
[16] = Oral bioavailability in Beagle dog at 5 mg/kg by LC-MS analysis; type: ADME, organism-based, Canis lupus familiaris; conditions: in vivo
COLO 205 = assay: Antitumor activity against human COLO 205 cells xenografted in nu/nu mouse assessed as tumor growth inhibition at 60 mg/kg, po administered for 10 days; type: functional, organism-based; conditions: time 10.0 day
A2780 = assay: Induction of mitosis in human A2780 cells xenografted in nu/nu mouse assessed as decreased Histone H3 phosphorylation on Ser10 at 60 mg/kg, po administered for 12 to 24 hrs by immunohistochemistry analysis; type: functional, organism-based; conditions: time lower […], time upper 24.0 hrs

**Q.** Which results are given for `CN1CCN(c2ccc(OC(F)(F)F)c(Nc3ncc4c(n3)-c3c(c(C(N)=O)nn3CCO)CC4)c2)CC1` [ONVANSERTIB]?
**A.** Activity [1]: 113%; Activity [2]: 52%; Activity [3]: 125%; Activity [4]: 113%; Activity [5]: 137%; Activity [6]: 113%; Activity [7]: 30%; Activity [8]: 80%; Activity [9]: 114%; IC50 (MDA-MB-435S): 23 nM; IC50 (HCC1954): 15 nM; IC50 (LS174T): 164 nM; IC50 (HOP-92): 283 nM; IC50 (NCI-H520): 73 nM; IC50 (NCI-H23): 56 nM; IC50 (NCI-H1770): 68 nM; IC50 (OVCAR-3): 41 nM; IC50 [10]: 48 nM; IC50 (NCI/ADR-RES): 1210 nM; IC50 (SK-MEL-28): 78 nM; IC50 (K562): 87 nM; IC50 [11]: 1780 nM; IC50 (SR): 47 nM; IC50 (SU-DHL-8): 31 nM; AUC [12]: 13.8 µM·h; AUC [13]: 14.1 µM·h; half-life [14]: 4.2 h; Cmax [15]: 4.2 µM; F [16]: 63%; TGI (COLO 205): Active; Activity (A2780): Active
